The values that follow come from ChEMBL document CHEMBL1772954, “Antifungal, cytotoxic and SAR studies of a series of N-alkyl, N-aryl and N-alkylphenyl-1,4-pyrrolediones and related compounds” (Bioorg Med Chem, 2011).

≈ marks a conversion by molar mass, not a printed value.

Data set [1] concerns Trichophyton mentagrophytes. Description: Antifungal activity against Trichophyton mentagrophytes ATCC 9972. Format: functional. The gist of the method: (§1)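 Dermatophytes tested by CLSI M38-A2 microdilution in MOPS-buffered RPMI-1640 at pH 7.0. Inoculum 1-5 × 10^3 CFU/mL; compounds 250 to 0.24 µg/ml in twofold steps, final DMSO <1%. Incubated at 28 °C in a moist, dark chamber and read according to control growth. MIC is the lowest concentration with complete inhibition. MFC is the lowest concentration with no growth after duplicate subculture on SDA.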

Data set [2] has as its system Candida tropicalis. Description: Antifungal activity against Candida tropicalis C 131 2000. Type of data set: functional. In a few lines: (§2)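 CLSI M27-A3 broth microdilution in RPMI-1640 buffered to pH 7.0 with MOPS. Inoculum 1-5 × 10^3 CFU/mL. Compound twofold dilutions from 250 to 0.24 µg/ml, final DMSO <1%. Incubated at 35 °C in a moist, dark chamber and read at 48 h. MIC is the lowest concentration giving total growth inhibition. For MFC, 5 µL from clear wells was plated in duplicate on SDA; MFC is the lowest concentration with no growth.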

For data set [3], the system named is Aspergillus fumigatus. Nature of the data set: Antifungal activity against Aspergillus fumigatus ATCC 26934. Format: functional. The gist of the method: (§3)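 Broth microdilution per CLSI M38-A2 in RPMI-1640 with MOPS at pH 7.0. Inoculum 1-5 × 10^3 CFU/mL, with twofold compound dilutions spanning 250-0.24 µg/ml (final DMSO <1%). Plates incubated at 35 °C, moist and dark, and read when the control fungus had grown. MIC is total growth inhibition. MFC comes from subculturing clear wells in duplicate onto SDA.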

Data set [4] concerns Aspergillus flavus. Nature of the data set: Antifungal activity against Aspergillus flavus ATCC 9170. Format: functional. In a few lines: as §3
The subject of data set [5] is Candida albicans. Nature of the data set: Antifungal activity against Candida albicans ATCC 10213. Type of data set: functional. In a few lines:
as §2

The subject of data set [6] is Trichophyton rubrum. Description: Antifungal activity against Trichophyton rubrum C 113 2000. Type of data set: functional. The gist of the method: as §1
Data set [7] is described as follows: Cytotoxicity against human erythrocytes assessed as hemolysis by spectrometric analysis. Format: cell-based, Erythrocyte. The gist of the method:
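Human heparinized red blood cells were washed in PBS at pH 7.0 and suspended at 4% in sterile 5% glucose. Compounds from DMSO stocks were diluted in 5% glucose to final concentrations of 250 to 0.24 µg/ml and incubated with the cells at 37 °C. Released hemoglobin was read at 540 nm. HC50 is the concentration giving 50% lysis relative to the drug-free value.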

The test system of data set [8] is NCI-H460. Nature of the data set: Cytotoxicity against human H460 cells assessed as cell growth after 2 days by sulforhodamine B assay. Type of data set: functional. Conditions: NCI-H460, 48 h. In a few lines: (§4)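 NCI cell lines were run by the Monks method: cells were plated with compounds from DMSO stocks and incubated 2 days at 37 °C in 5% CO2, in duplicate. Cells were fixed with cold TCA, stained with 0.4% SRB, and the bound dye was solubilized in 10 mM tris-base and read at 515 nm. The zero-day control was subtracted, and GI50 was taken from the curves.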
A general note: In SRB staining, fixed cells bind dye roughly in proportion to their protein.

Data set [9] has as its system Saccharomyces cerevisiae. Nature of the data set: Antifungal activity against Saccharomyces cerevisiae ATCC 9763. Type of data set: functional. The gist of the method: as §2
The subject of data set [10] is Nannizzia gypsea. Description: Antifungal activity against Microsporum gypseum C 115 2000. Type of data set: functional. In a few lines:
as §1

For data set [11], the system named is MCF7. Nature of the data set: Cytotoxicity against human MCF7 cells assessed as cell growth after 2 days by sulforhodamine B assay. To be noted: MCF7, 48 h. Type of data set: functional. The gist of the method:
as §4

Data set [12] deals with Aspergillus niger. Nature of the data set: Antifungal activity against Aspergillus niger ATCC 9029. Type of data set: functional. In a few lines: as §3
Data set [13] concerns SF-268. Description: Cytotoxicity against human SF268 cells assessed as cell growth after 2 days by sulforhodamine B assay. Format: functional. Conditions: SF-268, 48 h. In a few lines:
as §4

The test system of data set [14] is Cryptococcus neoformans. Nature of the data set: Antifungal activity against Cryptococcus neoformans ATCC 32264. Format: functional. The gist of the method:
as §2

One may read the MFC as the lowest tested concentration that kills the fungus rather than only halting it. The low end stands for more potent killing, the high end for less potent killing. For orientation: MIC means the lowest concentration found to suppress growth. Lower therefore signals a more susceptible organism. Usually HC50 stands for the concentration that lyses half of the red blood cells. One may read the GI50 as the concentration that inhibits growth by half.

`O=C1C=CC(=O)N1CCCc1ccccc1`: the MFC in data set [1] turned out to be 7.81 µg/mL (≈ 36.3 µM); in [2], 15.6 µg/mL (≈ 72.6 µM); in data set [3], 31.2 µg/mL (≈ 145 µM); in data set [4], 62.5 µg/mL (≈ 290 µM); in data set [6] it was 1.95 µg/mL (≈ 9.06 µM); in [9], 1.95 µg/mL (≈ 9.06 µM). In addition, the MFC in data set [10] stood at 1.95 µg/mL (≈ 9.06 µM); in [12] it was 15.6 µg/mL (≈ 72.6 µM); in data set [14], 31.2 µg/mL (≈ 145 µM). Besides, the MIC in data set [1] turned out to be 3.9 µg/mL (≈ 18.1 µM); in data set [2], 3.9 µg/mL (≈ 18.1 µM); in data set [3], 15.6 µg/mL (≈ 72.6 µM); in data set [4], 31.2 µg/mL (≈ 145 µM); in data set [5], 3.9 µg/mL (≈ 18.1 µM); in data set [6], 1.95 µg/mL (≈ 9.06 µM). The MIC is 0.97 µg/mL (≈ 4.51 µM) in [9], 0.97 µg/mL (≈ 4.51 µM) in [10], 15.6 µg/mL (≈ 72.6 µM) in data set [12] and 15.6 µg/mL (≈ 72.6 µM) in data set [14]. Moreover, in data set [7], the HC50 was greater than 250 µg/mL. Further, the 50% growth inhibitory concentration (GI50) was greater than 10 µg/mL in data set [8], 5.2 µg/mL (≈ 24.2 µM) in data set [11] and 5.8 µg/mL (≈ 26.9 µM) in [13].

On to `O=C1C=CC(=O)N1c1ccc(Br)cc1`, for which the MFC in data set [1] is 3.9 µg/mL (≈ 15.5 µM); in data set [2], 62.5 µg/mL (≈ 248 µM); in [3] it was 62.5 µg/mL (≈ 248 µM); in data set [4], 62.5 µg/mL (≈ 248 µM); in data set [5], 31.2 µg/mL (≈ 124 µM); in [6] it was 3.9 µg/mL (≈ 15.5 µM). For the same molecule, the MFC was 15.6 µg/mL (≈ 62 µM) in [9], 3.9 µg/mL (≈ 15.5 µM) in [10], 62.5 µg/mL (≈ 248 µM) in [12] and 15.6 µg/mL (≈ 62 µM) in data set [14]. Also, the MIC was determined as 1.95 µg/mL (≈ 7.74 µM) in data set [1]; 15.6 µg/mL (≈ 62 µM) in [2]; 31.2 µg/mL (≈ 124 µM) in data set [3]; 31.2 µg/mL (≈ 124 µM) in data set [4]; 15.6 µg/mL (≈ 62 µM) in data set [5]; 1.95 µg/mL (≈ 7.74 µM) in data set [6]. For the same molecule, the MIC came to 7.81 µg/mL (≈ 31 µM) in data set [9], 3.9 µg/mL (≈ 15.5 µM) in data set [10], 31.2 µg/mL (≈ 124 µM) in data set [12] and 7.81 µg/mL (≈ 31 µM) in [14]. Moreover, in data set [7], the HC50 was greater than 250 µg/mL. The GI50 in data set [8], in data set [11] and in data set [13] was greater than 10 µg/mL throughout.

With `O=C1C=CC(=O)N1Cc1ccccc1`, the minimal fungicidal concentration (MFC) in data set [1] turned out to be 7.81 µg/mL (≈ 41.7 µM); in [3], 250 µg/mL (≈ 1340 µM); in data set [4] it was 125 µg/mL (≈ 668 µM); in data set [5], 7.81 µg/mL (≈ 41.7 µM); in data set [6], 7.81 µg/mL (≈ 41.7 µM); in data set [9], 15.6 µg/mL (≈ 83.5 µM). Also, the MFC is 7.81 µg/mL (≈ 41.7 µM) in data set [10], 62.5 µg/mL (≈ 334 µM) in data set [12] and 15.6 µg/mL (≈ 83.5 µM) in [14]. Moreover, the MIC in data set [1] turned out to be 3.9 µg/mL (≈ 20.8 µM); in [2], 15.6 µg/mL (≈ 83.5 µM); in data set [3], 125 µg/mL (≈ 668 µM); in data set [4], 62.5 µg/mL (≈ 334 µM); in data set [5], 3.9 µg/mL (≈ 20.8 µM); in data set [6] it was 3.9 µg/mL (≈ 20.8 µM). The MIC in [9] was determined as 7.81 µg/mL (≈ 41.7 µM); in [10], 3.9 µg/mL (≈ 20.8 µM); in data set [12] it was 31.2 µg/mL (≈ 167 µM); in [14], 7.81 µg/mL (≈ 41.7 µM). The HC50 in data set [7] was greater than 250 µg/mL. Moreover, the GI50 in data set [8], in data set [11] and in data set [13] was greater than 10 µg/mL in each case.

Turning to `CC(C)(C)c1ccccc1N1C(=O)C=CC1=O`, the MFC in data set [1] is 3.9 µg/mL (≈ 17 µM); in data set [2], 3.9 µg/mL (≈ 17 µM); in data set [3], 31.2 µg/mL (≈ 136 µM); in data set [4], 62.5 µg/mL (≈ 273 µM); in data set [5] it was 3.9 µg/mL (≈ 17 µM); in data set [6], 3.9 µg/mL (≈ 17 µM). In addition, the minimum fungicidal concentration (MFC) in data set [9] amounted to 7.81 µg/mL (≈ 34.1 µM); in data set [10], 3.9 µg/mL (≈ 17 µM); in [12], 125 µg/mL (≈ 545 µM); in [14], 7.81 µg/mL (≈ 34.1 µM). In addition, the MIC in data set [1] was determined as 1.95 µg/mL (≈ 8.5 µM); in data set [2], 3.9 µg/mL (≈ 17 µM); in [3], 15.6 µg/mL (≈ 68.2 µM); in [4], 62.5 µg/mL (≈ 273 µM); in data set [5], 3.9 µg/mL (≈ 17 µM); in data set [6] it was 1.95 µg/mL (≈ 8.5 µM). Further, the MIC in data set [9] turned out to be 3.9 µg/mL (≈ 17 µM); in [10] it was 1.95 µg/mL (≈ 8.5 µM); in data set [12], 62.5 µg/mL (≈ 273 µM); in data set [14] it was 3.9 µg/mL (≈ 17 µM). For the same molecule, in [7], the HC50 is greater than 250 µg/mL. In addition, the GI50 in [8], in [11] and in data set [13] was greater than 10 µg/mL throughout.
